This passage reports cytotoxicity results from ChEMBL document CHEMBL4513216, “Probing the Open Global Health Chemical Diversity Library for Multistage-Active Starting Points for Next-Generation Antimalarials” (ACS Infect Dis, 2020).

The nature of this data set: Toxicity liver stage against HepG2, at 10uM. In kind it is cell-based. Set-up: test concentration 10 uM, cell line HepG2-A16-CD81EGFP. The following applies: human, HepG2-A16-CD81EGFP cells; read-out: INHIBITION
In short, it runs like this: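 Uninfected HepG2-A16-CD81EGFP cells, 3 × 10^3 per well, 1536-well, plated on prespotted compound at 10 μM final, parasite-free screening media added to match infected plates; puromycin 10 μM positive, DMSO 0.5% negative; run in parallel with 48 h PbLuc assay at 37 °C, 5% CO2; viability by CellTiter-Glo luminescence, normalized to controls.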

With `Cc1nc(C2CCCN2CCc2cccs2)no1` (configuration not stated), the cytotoxicity at 10 µM stood at 10.4%.

Regarding `COCCC(=O)N(C)Cc1nc(C(F)(F)F)cs1`, the cytotoxicity at 10 µM came out at 23.3%.

Consider `CC(C)(C)n1nc(C(=O)NCC2(C(N)=O)CCOCC2)cc1C1CC1`, for which the cytotoxicity at 10 µM is -15.9%.

On to `CCNc1nnc(SCC(=O)N2CCN(Cc3ccc(Cl)s3)CC2)s1`, for which the cytotoxicity at 10 µM was 15.2%.

With `Cc1cccc2c1ccn2CC(=O)O`, the cytotoxicity at 10 µM came out at 9.49%.

Turning to `O=C(c1ccccn1)N1CCC(S(=O)(=O)c2ccccc2)C1` (configuration not stated), the cytotoxicity at 10 µM was determined as 3.26%.

In the case of `CCC(=O)NC1CCCN(C(=O)Nc2cccc(COC(C)C)c2)C1` (configuration not stated), the cytotoxicity at 10 µM was found to be 7.96%.

Take `CN1CCO[C@H]2CN(C(=O)c3ccoc3)C[C@H]21`: the cytotoxicity at 10 µM was -80.6%.

In the case of `CC(=O)N1CCCN(C(=O)c2cnn(-c3ccccc3Cl)c2)CC1`, the cytotoxicity at 10 µM was -11.4%.

For the compound `COCCN1CCN(Cc2cccc(OCC(N)=O)c2)CC1C` (configuration not stated), the cytotoxicity at 10 µM is 2.43%.

For `Cn1cc(C[C@H]2[C@H](N3CCOCC3)CCN2C(=O)c2ccc[nH]2)cn1`, the cytotoxicity at 10 µM is -75%.

As to `COc1cccc(C(=O)N(C)C(C)c2c(C)n[nH]c2C)c1OC` (configuration not stated), the cytotoxicity at 10 µM is -2.8%.

Turning to `CCC1=N[C@@]2(CC[C@@H]3CN(C(=O)Nc4ccc(F)cc4)C[C@@H]32)C(=O)N1`, the cytotoxicity at 10 µM was -24%.

Take `CC(=O)NC1CCCN(C(=O)c2ccc(Br)cc2O)C1` (configuration not stated): the cytotoxicity at 10 µM is -10.4%.

For the compound `O=C(c1ccc(N2CCCC2)nc1)N1CCCC(n2cncn2)C1` (configuration not stated), the cytotoxicity at 10 µM was -5.22%.

Consider `CS(=O)(=O)NC1CCN(C(=O)COCc2ccccc2)CC1`, for which the cytotoxicity at 10 µM is -8.61%.

On to `Cn1nc(Cn2cccc2)c2c1CN(Cc1ccoc1)C2`, for which the cytotoxicity at 10 µM stood at 2.96%.

Regarding `COc1c(C2CCCN2C(=O)c2ccc3[nH]cnc3c2)c(C)nn1C` (configuration not stated), the cytotoxicity at 10 µM is -8.04%.

Turning to `CCC(=O)N1CCCC(c2cc(Nc3ncccn3)nc(C)n2)C1` (configuration not stated), the cytotoxicity at 10 µM is -3.48%.

`O=S(=O)(c1cn[nH]c1)N1CCCC1c1cc[nH]n1` (configuration not stated): the cytotoxicity at 10 µM is -23%.

As to `Cn1cc(NC(=O)N2CCCC2c2ccccn2)ccc1=O` (configuration not stated), the cytotoxicity at 10 µM is -3.83%.

On to `Cc1ccc(C)n1-c1c(C(=O)NCC(C)Cn2cccn2)cnn1C` (configuration not stated), for which the cytotoxicity at 10 µM turned out to be 13.8%.

In the case of `Cn1c(CN2CCCC2)nnc1C1CCCN(C(=O)CN2CCCC2)C1` (configuration not stated), the cytotoxicity at 10 µM was -1.9%.

For the compound `CCCc1nnc(NC2CCN(C3CCOCC3)CC2)o1`, the cytotoxicity at 10 µM is -4.92%.

`Cc1cnn(CC2CCCN2Cc2nc3ccccc3n2C)c1` (configuration not stated): the cytotoxicity at 10 µM is -14.5%.

On to `Cc1cccc(OC2CCN(c3nccnc3C#N)CC2)n1`, for which the cytotoxicity at 10 µM is 1.1%.

In the case of `O=C(Cc1cccs1)N1C[C@H]2CN(CC3CCCO3)CC[C@H]2C1` (some centres not stated), the cytotoxicity at 10 µM was determined as 4.96%.

For the compound `Cc1cccc(C2CCCN(C(=O)CN3C(=O)CCNC3=O)C2)c1` (configuration not stated), the cytotoxicity at 10 µM was -2.56%.

As for `COc1ccc(CNc2nc(C3CC3)nc3c(C)nn(C)c23)cc1`, the cytotoxicity at 10 µM stood at 5.4%.

For the compound `COc1cc(N2CC[C@@H](OC)[C@@H]2Cc2cnn(C)c2)ncn1`, the cytotoxicity at 10 µM is -0.155%.

Regarding `CCc1nccn1C1CCCN(C(=O)c2cncnc2C)C1` (configuration not stated), the cytotoxicity at 10 µM is -11.8%.

For `CC(C)n1ccnc1C1CCN(Cc2ccc(Cl)c(F)c2)CC1`, the cytotoxicity at 10 µM is -3.59%.

For the compound `O=C(c1ccnnc1)N1C[C@H]2CCC[C@@]2(COCc2ccccn2)C1`, the cytotoxicity at 10 µM was -78.7%.

For the compound `O=C(c1cnco1)N1CCC(Cc2cnc3ccccc3c2)CC1`, the cytotoxicity at 10 µM was determined as 5.08%.

For `COc1cccc(CN2C[C@@H]3CC[C@@](O)(c4ccccn4)[C@@H]3C2)c1OC`, the cytotoxicity at 10 µM is -9.94%.

With `CNC(=O)C1CCN(C(=O)c2coc(COc3ccc(OC)cc3)n2)C1` (configuration not stated), the cytotoxicity at 10 µM is -1.74%.

On to `CC(C)C(O)CNC(=O)CCCc1ccccn1` (configuration not stated), for which the cytotoxicity at 10 µM is 0.665%.

Turning to `CC(Cc1ccco1)NC(=O)Nc1ccc(N2CCOCC2)nc1` (configuration not stated), the cytotoxicity at 10 µM was determined as 0.813%.

Turning to `CCn1cnnc1C1CCN(C(=O)c2ccc(Cl)s2)CC1`, the cytotoxicity at 10 µM is -12.2%.

In the case of `Cn1cc(C(=O)NCC2CCN(C(=O)NCC(F)(F)F)CC2)cn1`, the cytotoxicity at 10 µM is -3.68%.

`Cc1ccc(CN2CCN(CC(=O)Nc3ccc4nsnc4c3)CC2)o1`: the cytotoxicity at 10 µM was -17.5%.

With `CCCN1C[C@@H]2CC[C@H]1CN(Cc1ccc(Cn3cccn3)cc1)C2`, the cytotoxicity at 10 µM was -4.87%.

`CCN(CC)S(=O)(=O)CC(=O)Nc1ccsc1`: the cytotoxicity at 10 µM was -2.77%.

In the case of `O=C(CCc1nccs1)N1CCN(c2cccnn2)CC1`, the cytotoxicity at 10 µM was -2.84%.

`CCc1noc(CN(C)C(=O)C2COc3ccccc3C2)n1` (configuration not stated): the cytotoxicity at 10 µM amounted to 1.3%.

Take `Cc1cc(CN2CCN(C(=O)NC(C)c3cccnc3)CC2)on1` (configuration not stated): the cytotoxicity at 10 µM is -7.93%.

In the case of `O=C(Cc1ccon1)NC1CC2(CCC2)Oc2ccccc21` (configuration not stated), the cytotoxicity at 10 µM was -6.71%.

With `CN(C)c1cc2c(nn1)CCN(C(=O)C1CCc3ccccc31)C2` (configuration not stated), the cytotoxicity at 10 µM was -12.2%.

Regarding `CN(C)C(C(=O)N1CCCC1)c1ccccc1F` (configuration not stated), the cytotoxicity at 10 µM came to 7.35%.

On to `CN(Cc1nncn1-c1cccc(C(F)(F)F)c1)S(C)(=O)=O`, for which the cytotoxicity at 10 µM turned out to be 3.01%.

Consider `CN1CC2(CCN(CCCOCc3ccccc3)CC2)OC1=O`, for which the cytotoxicity at 10 µM is 3.12%.

Consider `O=C([C@@H]1CCO[C@@H]2CCN(CC3CC3)C[C@H]21)N1CCCCO1`, for which the cytotoxicity at 10 µM is 6.59%.

With `Cc1nc[nH]c1CN1CCC(C2CCN(CCc3ccccc3)C2)CC1` (configuration not stated), the cytotoxicity at 10 µM was -3.52%.

Consider `Cc1ccsc1CN1CCc2c(nc(N3CCCCC3C)[nH]c2=O)C1` (configuration not stated), for which the cytotoxicity at 10 µM was -3.42%.

`CC(C)(C)CN1CC[C@H](c2nnc(Cc3c[nH]c4ccccc34)o2)C1`: the cytotoxicity at 10 µM is -3.9%.

Take `O=C(Cc1ccc(F)cc1)NCCNCC1CNc2ccnn2C1` (configuration not stated): the cytotoxicity at 10 µM was -3.47%.

`Cc1nn(C)cc1Cn1cc(Cl)c(N)n1`: the cytotoxicity at 10 µM is -5.61%.

For `C1CC(NCc2nnc(C3CC3)o2)CN(Cc2noc(C3CC3)n2)C1` (configuration not stated), the cytotoxicity at 10 µM was -19%.

With `CN1CCC2(CC1)C(=O)N(C)c1ccc(F)cc12`, the cytotoxicity at 10 µM was -115%.

For `Cc1ccsc1CN(c1nc(CCN)nc2ccccc12)C1CC1`, the cytotoxicity at 10 µM turned out to be 11.7%.

On to `CCS(=O)(=O)NCCCNC1CSCCc2ccccc21` (configuration not stated), for which the cytotoxicity at 10 µM was -3.66%.

`CC(O)CNc1ccc(C#N)cc1C(F)(F)F` (configuration not stated): the cytotoxicity at 10 µM was -42.7%.

As for `COC(=O)C(CO)NC(=O)c1cn(Cc2ccccc2F)nn1` (configuration not stated), the cytotoxicity at 10 µM was -1.14%.

As to `COc1cccc(S(=O)(=O)NC(=O)CC2CCCO2)c1` (configuration not stated), the cytotoxicity at 10 µM was found to be 7.53%.

On to `Cc1nnc2n1CCN(CCS(=O)(=O)c1ccc(Cl)cc1)C2`, for which the cytotoxicity at 10 µM is -4.53%.

With `Cc1ccc(NC2CCN(C(=O)c3cccc4[nH]ncc34)CC2)nn1`, the cytotoxicity at 10 µM is -13.7%.

Turning to `c1cnc(-c2nc(CN3CCCC(Cn4cncn4)C3)cs2)nc1` (configuration not stated), the cytotoxicity at 10 µM was -7.91%.

Take `CC(CC(=O)NS(=O)(=O)c1ccc2c(c1)OCCO2)c1ccc(F)cc1` (configuration not stated): the cytotoxicity at 10 µM is -31.6%.

For `Cc1cc(C(=O)N(C)S(C)(=O)=O)ccc1F`, the cytotoxicity at 10 µM was -38.4%.

As to `CC(NCc1cnc(N2CCOCC2)s1)c1ccc(Cl)s1` (configuration not stated), the cytotoxicity at 10 µM is -9.02%.

Turning to `Cc1nnc(CN(C)CCOc2cccc(Cl)c2)o1`, the cytotoxicity at 10 µM was 12.8%.

In the case of `CCc1ccc(S(=O)(=O)N2CCCC3(CCCN3S(C)(=O)=O)C2)cc1` (configuration not stated), the cytotoxicity at 10 µM is -2.98%.

For the compound `N#Cc1cccc(CN2CC[C@@H]3[C@@H]2CC(=O)N3Cc2cccnc2)c1`, the cytotoxicity at 10 µM turned out to be 5.2%.

Turning to `O=C(CN1CCOCS1(=O)=O)NCc1ccccc1`, the cytotoxicity at 10 µM is 1.09%.

In the case of `O=C(CCC(=O)N1CCCC1c1cccs1)N1CCc2sccc2C1` (configuration not stated), the cytotoxicity at 10 µM is -8.45%.

For the compound `COC[C@@H]1CCC[C@@]12CN(Cc1ccc(C)s1)CCO2`, the cytotoxicity at 10 µM amounted to 6.76%.

Turning to `Cc1nc(NCCC23CCCN2CCC3)cc(C2CCCNC2)n1` (configuration not stated), the cytotoxicity at 10 µM was 7.98%.

Regarding `CCCN1CCC2(C1)c1ccccc1S(=O)(=O)N2C` (configuration not stated), the cytotoxicity at 10 µM turned out to be 9.04%.

In the case of `Cc1ccc(C2CCCCCN2C(=O)Nc2cn[nH]c2)o1` (configuration not stated), the cytotoxicity at 10 µM is 5.16%.

As to `CC(=O)NCC1CCN(C(=O)NCCc2ccc3c(c2)OCO3)CC1`, the cytotoxicity at 10 µM was -5.22%.

`CC(C)n1cc(C(=O)NCC(CO)Cc2cccs2)cn1` (configuration not stated): the cytotoxicity at 10 µM came to 7.64%.

`O=S(=O)(C1CC1)N1CCOC2(COCCN(c3ncccn3)C2)C1` (configuration not stated): the cytotoxicity at 10 µM was determined as 8.55%.

`COC(=O)CCC(=O)N1CCCC2(CCCN2Cc2cccc(F)c2)C1` (configuration not stated): the cytotoxicity at 10 µM is -104%.

On to `NC(=O)CN1CCN(CC2CC2)c2ccccc21`, for which the cytotoxicity at 10 µM worked out at 3.92%.

Regarding `Cc1ccc(Cl)c2ccc(NC(CO)CO)nc12`, the cytotoxicity at 10 µM is -12.1%.

`COc1cccc(CN(Cc2ccco2)Cc2cnc(C)n2C)c1`: the cytotoxicity at 10 µM came out at 3.65%.

Turning to `Cc1cc(CN2C[C@H]3CCC[C@@]3(COCC3CCOCC3)C2)no1`, the cytotoxicity at 10 µM came to 0.073%.

With `Cc1cc(CN2C[C@@H](C)[C@@]3(CCN(CC(=O)N(C)C)C3=O)C2)oc1C`, the cytotoxicity at 10 µM was determined as 9.94%.

On to `COc1ccc(C(=O)N(C)Cc2cc(C)on2)c(OC)c1`, for which the cytotoxicity at 10 µM is -11.3%.

On to `CC(C)NC(=O)[C@H](C)NC(=O)N1CCN(c2ccc(Cl)cc2)CC1`, for which the cytotoxicity at 10 µM was 0.592%.

For `COCCN1CCCCC12CC(=O)N(c1ccccc1OC)C2` (configuration not stated), the cytotoxicity at 10 µM is -92.6%.

On to `O=C1CC(NS(=O)(=O)c2ccc3ccccc3c2)CN1` (configuration not stated), for which the cytotoxicity at 10 µM turned out to be 3.94%.

Turning to `COCCC1COC2(CCN(C(=O)CC3CCCC3)CC2)C1` (configuration not stated), the cytotoxicity at 10 µM is -2.46%.

With `CCOc1ccc(C(=O)CCC(=O)N(C)Cc2noc(C)n2)cc1C`, the cytotoxicity at 10 µM is -4.34%.

Consider `NCC(c1ccc(Cl)cc1)N1CCc2sccc2C1` (configuration not stated), for which the cytotoxicity at 10 µM is 6.33%.

With `Cc1ccc(CN2Cc3ccnn3CC(COCc3cccnc3)C2)o1` (configuration not stated), the cytotoxicity at 10 µM is -143%.

With `CCC(=O)NCC(=O)N(C)C(c1ccc(Cl)cc1)c1cccnc1` (configuration not stated), the cytotoxicity at 10 µM turned out to be 3.88%.
